From ChEMBL document CHEMBL2434863, “Synthesis and in vitro/in vivo antibacterial activity of oxazolidinones having thiocarbamate at C-5 on the A-ring and an amide- or urea-substituted [1,2,5]triazepane or [1,2,5]oxadiazepane as the C-ring” (Eur J Med Chem, 2013)

Columns and labels:
Staphylococcus aureus [1] = assay: Antibacterial activity against methicillin-resistant Staphylococcus aureus SR3637 infected in JCL/ICR mouse systemic infection model assessed as mortality administered as iv measured over 7 days; type: functional; conditions: 168 h
Summary of the method: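 Lethal systemic infection model in mice; test agents were given intravenously.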

Staphylococcus aureus [2] = assay: Antibacterial activity against methicillin-resistant Staphylococcus aureus SR3637 assessed as growth inhibition by broth microdilution method; type: functional
Haemophilus influenzae [3] = assay: Potency index, ratio of linezolid MIC to compound MIC for Haemophilus influenzae SR27914 clinical isolate; type: functional
Streptococcus pneumoniae [4] = assay: Potency index, ratio of linezolid MIC to compound MIC for Streptococcus pneumoniae SR26207 clinical isolate; type: functional
Moraxella catarrhalis [5] = assay: Potency index, ratio of linezolid MIC to compound MIC for Moraxella catarrhalis SR26840 clinical isolate; type: functional
Enterococcus faecium [6] = assay: Potency index, ratio of linezolid MIC to compound MIC for Enterococcus faecium SR7940 clinical isolate; type: functional
Enterococcus faecalis [7] = assay: Potency index, ratio of linezolid MIC to compound MIC for Enterococcus faecalis SR1004 clinical isolate; type: functional
Staphylococcus aureus [8] = assay: Potency index, ratio of linezolid MIC to compound MIC for Staphylococcus aureus Smith; type: functional
Staphylococcus aureus [9] = assay: Potency index, ratio of linezolid MIC to compound MIC for Staphylococcus aureus SR20549 clinical isolate; type: functional
Haemophilus influenzae [10] = assay: Antibacterial activity against Haemophilus influenzae SR27914 clinical isolate assessed as growth inhibition by broth microdilution method; type: functional
Streptococcus pneumoniae [11] = assay: Antibacterial activity against Streptococcus pneumoniae SR26207 clinical isolate assessed as growth inhibition by broth microdilution method; type: functional
Staphylococcus aureus [12] = assay: Antibacterial activity against linezolid-resistant Staphylococcus aureus NRS271 assessed as growth inhibition by broth microdilution method; type: functional
Enterococcus faecalis [13] = assay: Antibacterial activity against Enterococcus faecalis SR1004 clinical isolate assessed as growth inhibition by broth microdilution method; type: functional
Staphylococcus aureus [14] = assay: Antibacterial activity against Staphylococcus aureus SR20549 clinical isolate assessed as growth inhibition by broth microdilution method; type: functional
Staphylococcus aureus [15] = assay: Antibacterial activity against Staphylococcus aureus Smith assessed as growth inhibition by broth microdilution method; type: functional
Moraxella catarrhalis [16] = assay: Antibacterial activity against Moraxella catarrhalis SR26840 clinical isolate assessed as growth inhibition by broth microdilution method; type: functional
Enterococcus faecium [17] = assay: Antibacterial activity against Enterococcus faecium SR7940 clinical isolate assessed as growth inhibition by broth microdilution method; type: functional
MAO-B = molecular target: T1, MAO-B (Rattus norvegicus, UniProt P19643); assay: Inhibition of MAO-B in rat forebrain using [14C]PEA as substrate at 30 uM incubated for 20 mins prior to substrate addition measured after 10 mins by liquid scintillation counting analysis; type: tissue-based; conditions: probe [14C]PEA
T1 sequence (P19643 whole entry): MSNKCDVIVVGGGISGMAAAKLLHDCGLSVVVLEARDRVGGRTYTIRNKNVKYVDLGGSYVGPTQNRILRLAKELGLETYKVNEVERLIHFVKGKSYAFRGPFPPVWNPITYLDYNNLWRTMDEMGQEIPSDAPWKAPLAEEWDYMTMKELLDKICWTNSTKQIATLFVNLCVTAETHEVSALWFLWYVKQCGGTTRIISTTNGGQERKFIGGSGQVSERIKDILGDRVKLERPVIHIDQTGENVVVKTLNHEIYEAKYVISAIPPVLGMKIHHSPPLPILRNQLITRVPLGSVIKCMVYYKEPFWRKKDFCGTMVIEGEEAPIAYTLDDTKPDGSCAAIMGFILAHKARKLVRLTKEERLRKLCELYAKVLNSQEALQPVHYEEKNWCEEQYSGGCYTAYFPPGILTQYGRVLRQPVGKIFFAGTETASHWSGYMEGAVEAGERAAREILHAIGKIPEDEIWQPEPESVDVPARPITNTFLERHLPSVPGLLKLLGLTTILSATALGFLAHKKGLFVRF

MAO-A = molecular target: T2, MAO-A (Rattus norvegicus, UniProt P21396); assay: Inhibition of MAO-A in rat forebrain using [14C]5-HT as substrate at 30 uM incubated for 20 mins prior to substrate addition measured after 5 mins by liquid scintillation counting analysis; type: tissue-based; conditions: probe [14C]5-HT
T2 sequence (P21396 whole entry): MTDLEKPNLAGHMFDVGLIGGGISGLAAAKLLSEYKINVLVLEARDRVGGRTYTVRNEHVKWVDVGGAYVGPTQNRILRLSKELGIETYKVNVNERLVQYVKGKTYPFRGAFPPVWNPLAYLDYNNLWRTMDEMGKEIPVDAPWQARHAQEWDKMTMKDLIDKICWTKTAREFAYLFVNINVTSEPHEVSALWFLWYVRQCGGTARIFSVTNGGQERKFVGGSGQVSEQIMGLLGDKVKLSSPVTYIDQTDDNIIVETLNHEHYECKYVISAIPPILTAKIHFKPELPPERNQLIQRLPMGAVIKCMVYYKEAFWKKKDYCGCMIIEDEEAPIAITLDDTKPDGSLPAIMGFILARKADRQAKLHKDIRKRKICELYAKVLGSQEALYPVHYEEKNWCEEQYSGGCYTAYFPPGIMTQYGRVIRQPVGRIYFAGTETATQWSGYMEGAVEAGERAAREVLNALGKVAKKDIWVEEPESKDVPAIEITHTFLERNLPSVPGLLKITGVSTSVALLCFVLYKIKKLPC

Cytochrome P450 3A4 = Cytochrome P450 3A4 (Homo sapiens, UniProt P08684); assay: Inhibition of CYP3A4 in human liver microsomes assessed as terfenadine hydroxylation after 20 mins by LC/MS/MS analysis; type: ADME, Microsome
Cytochrome P450 2D6 = Cytochrome P450 2D6 (Homo sapiens, UniProt P10635); assay: Inhibition of CYP2D6 in human liver microsomes assessed as dextromethorphan O-demethylation after 20 mins by LC/MS/MS analysis; type: ADME, Microsome
Cytochrome P450 2C9 = Cytochrome P450 2C9 (Homo sapiens, UniProt P11712); assay: Inhibition of CYP2C9 in human liver microsomes assessed as tolbutamide hydroxylation after 20 mins by LC/MS/MS analysis; type: ADME, Microsome
Cytochrome P450 1A2 = molecular target: T3, Cytochrome P450 1A2 (Homo sapiens, UniProt P05177); assay: Inhibition of CYP1A2 in human liver microsomes assessed as ethoxyresorufin O-deethylation after 20 mins by fluorescence plate reader analysis; type: ADME, Microsome
T3 sequence (P05177 whole entry): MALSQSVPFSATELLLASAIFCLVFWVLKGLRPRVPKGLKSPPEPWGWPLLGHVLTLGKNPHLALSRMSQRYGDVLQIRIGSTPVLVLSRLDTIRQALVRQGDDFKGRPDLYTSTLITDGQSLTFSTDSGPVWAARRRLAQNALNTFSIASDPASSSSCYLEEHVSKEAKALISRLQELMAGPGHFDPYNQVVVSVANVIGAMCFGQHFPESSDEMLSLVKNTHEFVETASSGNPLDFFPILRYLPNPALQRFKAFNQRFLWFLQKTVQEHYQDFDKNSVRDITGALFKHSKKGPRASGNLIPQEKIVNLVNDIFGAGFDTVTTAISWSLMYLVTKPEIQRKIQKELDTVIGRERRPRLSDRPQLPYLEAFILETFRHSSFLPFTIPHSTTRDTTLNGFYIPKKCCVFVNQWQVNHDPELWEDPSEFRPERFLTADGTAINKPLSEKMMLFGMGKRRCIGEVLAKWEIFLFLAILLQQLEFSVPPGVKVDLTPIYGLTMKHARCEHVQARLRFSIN

Cytochrome P450 2C9, sequence (P11712 whole entry): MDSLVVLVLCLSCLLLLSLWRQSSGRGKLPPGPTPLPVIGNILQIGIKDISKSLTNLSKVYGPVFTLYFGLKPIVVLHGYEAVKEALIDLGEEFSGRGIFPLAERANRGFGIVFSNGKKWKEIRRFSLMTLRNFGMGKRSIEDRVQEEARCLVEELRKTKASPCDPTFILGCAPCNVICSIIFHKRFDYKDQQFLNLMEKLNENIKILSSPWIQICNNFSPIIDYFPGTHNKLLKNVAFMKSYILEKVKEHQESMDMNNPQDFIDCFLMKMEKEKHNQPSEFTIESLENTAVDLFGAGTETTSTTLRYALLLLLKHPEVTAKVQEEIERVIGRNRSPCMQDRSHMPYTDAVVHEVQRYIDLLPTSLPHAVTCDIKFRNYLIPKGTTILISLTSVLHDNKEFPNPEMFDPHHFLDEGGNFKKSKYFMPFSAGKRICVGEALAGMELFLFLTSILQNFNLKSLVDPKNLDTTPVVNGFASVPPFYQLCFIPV
Cytochrome P450 3A4, sequence (P08684 whole entry): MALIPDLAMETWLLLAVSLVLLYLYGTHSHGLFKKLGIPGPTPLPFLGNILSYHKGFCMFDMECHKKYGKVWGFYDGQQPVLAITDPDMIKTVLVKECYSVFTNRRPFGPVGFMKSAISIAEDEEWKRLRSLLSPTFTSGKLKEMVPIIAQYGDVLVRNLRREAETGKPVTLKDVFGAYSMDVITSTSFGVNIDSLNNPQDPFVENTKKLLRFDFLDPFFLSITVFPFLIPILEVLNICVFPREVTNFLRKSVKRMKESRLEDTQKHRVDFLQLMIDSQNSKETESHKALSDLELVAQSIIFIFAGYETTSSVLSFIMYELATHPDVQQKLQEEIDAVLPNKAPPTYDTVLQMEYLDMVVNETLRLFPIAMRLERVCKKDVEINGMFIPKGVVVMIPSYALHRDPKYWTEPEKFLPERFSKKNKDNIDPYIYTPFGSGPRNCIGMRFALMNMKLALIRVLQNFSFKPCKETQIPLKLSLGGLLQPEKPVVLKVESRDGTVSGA
Cytochrome P450 2D6, sequence (P10635 whole entry): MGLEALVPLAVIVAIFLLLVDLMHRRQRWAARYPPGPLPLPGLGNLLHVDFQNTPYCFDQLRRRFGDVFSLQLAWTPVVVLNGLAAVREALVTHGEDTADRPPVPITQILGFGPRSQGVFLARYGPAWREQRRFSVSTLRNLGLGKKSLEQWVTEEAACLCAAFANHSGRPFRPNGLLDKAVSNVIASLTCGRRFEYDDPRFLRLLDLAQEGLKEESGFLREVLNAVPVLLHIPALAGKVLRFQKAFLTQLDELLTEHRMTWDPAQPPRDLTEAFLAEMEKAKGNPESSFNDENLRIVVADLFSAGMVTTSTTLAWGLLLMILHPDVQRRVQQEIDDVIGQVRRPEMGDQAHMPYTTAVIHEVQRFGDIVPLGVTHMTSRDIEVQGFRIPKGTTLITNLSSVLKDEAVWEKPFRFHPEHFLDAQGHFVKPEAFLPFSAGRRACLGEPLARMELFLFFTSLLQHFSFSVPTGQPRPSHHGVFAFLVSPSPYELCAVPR

Structure (SMILES) | ED50 (Staphylococcus aureus [1]) [mg/kg] | MIC (Staphylococcus aureus [2]) [µg/mL] | Ratio (Haemophilus influenzae [3]) | Ratio (Streptococcus pneumoniae [4]) | Ratio (Moraxella catarrhalis [5]) | Ratio (Enterococcus faecium [6]) | Ratio (Enterococcus faecalis [7]) | Ratio (Staphylococcus aureus [8]) | Ratio (Staphylococcus aureus [9]) | MIC (Haemophilus influenzae [10]) [µg/mL] | MIC (Streptococcus pneumoniae [11]) [µg/mL] | MIC (Staphylococcus aureus [12]) [µg/mL] | MIC (Enterococcus faecalis [13]) [µg/mL] | MIC (Staphylococcus aureus [14]) [µg/mL] | MIC (Staphylococcus aureus [15]) [µg/mL] | MIC (Moraxella catarrhalis [16]) [µg/mL] | MIC (Enterococcus faecium [17]) [µg/mL] | further results
O=CN1CCN(c2c(F)cc(N3C[C@H](Cn4ccnn4)OC3=O)cc2F)CCN1 | 2.5 | 0.25 | 4 | 4 | 4 | 4 | 4 | 4 | 4 | 8 | ≤ 0.063 | 16 | 1 | 0.25 | 1 | 8 | 1 | 
CC(=O)NC[C@H]1CN(c2ccc(-c3ccc(N4CCNOCC4)nc3)c(F)c2)C(=O)O1 |  |  | 2 | 2 | 2 | 2 | 2 | 2 | 2 | 16 | 0.125 | 8 | 1 | 1 | 2 | 16 | 1 | 
O=C1O[C@@H](Cn2ccnn2)CN1c1ccc(-c2ccc(N3CCNOCC3)nc2)c(F)c1 |  |  | 2 | 2 | 2 | 2 | 2 | 2 | 2 | 32 | 0.25 | 8 | 2 | 1 | 2 | 8 | 1 | 
CNC(=O)N1CCN(c2ccc(N3C[C@H](CNC(=S)OC)OC3=O)cc2F)CCN1 | 0.86 | 0.5 |  |  |  |  |  |  |  | 16 | 0.25 | 8 | 0.5 | 0.25 | 0.5 | 2 | 0.25 | inhibition at 10 min, 30 µM (MAO-B): 3.1%; inhibition at 5 min, 30 µM (MAO-A): 3.4%; IC50 (Cytochrome P450 3A4): > 20 µM; IC50 (Cytochrome P450 2D6): > 20 µM; IC50 (Cytochrome P450 2C9): > 20 µM; IC50 (Cytochrome P450 1A2): > 20 µM
CC(=S)NC[C@H]1CN(c2ccc(N3CCNN(C(N)=O)CC3)c(F)c2)C(=O)O1 |  |  | 4 | 4 | 4 | 4 | 4 | 4 | 4 | 4 | 0.063 | 8 | 0.5 | 0.25 | 0.25 | 4 | 0.5 | 
CC(=S)NC[C@H]1CN(c2cc(F)c(N3CCNN(C(N)=O)CC3)c(F)c2)C(=O)O1 |  |  | 4 | 4 | 4 | 4 | 4 | 4 | 4 | 4 | 0.063 | 4 | 0.25 | 0.125 | 0.25 | 1 | 0.25 | 
COC(=S)NC[C@H]1CN(c2ccc(N3CCNN(C(N)=O)CC3)c(F)c2)C(=O)O1 |  |  | 4 | 4 | 4 | 4 | 4 | 4 | 4 | 4 | ≤ 0.063 | 4 | 0.25 | 0.25 | 0.25 | 2 | 0.125 | 
COC(=S)NC[C@H]1CN(c2cc(F)c(N3CCNN(C(N)=O)CC3)c(F)c2)C(=O)O1 | 1.23 | 0.25 | 4 | 4 | 4 | 4 | 4 | 4 | 4 | 16 | ≤ 0.063 | 2 | 0.5 | 0.25 | 0.25 | 0.5 | 0.125 | 
COC(=S)NC[C@H]1CN(c2cc(F)c(N3CCON(C(N)=O)CC3)c(F)c2)C(=O)O1 |  |  | 4 | 4 | 4 | 4 | 4 | 4 | 4 | 8 | ≤ 0.063 | 2 | 0.25 | 0.25 | 0.25 | 1 | 0.125 | 
COC(=S)NC[C@H]1CN(c2ccc(N3CCNN(C=O)CC3)c(F)c2)C(=O)O1 | 2.95 | 0.25 | 4 | 4 | 4 | 4 | 4 | 4 | 4 | 4 | 0.063 | 4 | 0.25 | 0.25 | 0.25 | 2 | 0.25 | 
O=CN1CCN(c2c(F)cc(N3C[C@H](CNc4ccon4)OC3=O)cc2F)CCN1 |  |  | 4 | 4 | 4 | 4 | 4 | 4 | 4 | 16 | 0.25 | 16 | 1 | 0.5 | 1 | 8 | 1 | 
CC(=O)NC[C@H]1CN(c2ccc(N3CCOCC3)c(F)c2)C(=O)O1 [LINEZOLID] |  |  |  |  |  |  |  |  |  | 16 |  | 32 |  |  |  | 8 | 2 | inhibition (INH) (Cytochrome P450 3A4; human, microsomes, 20 min): Active; inhibition (INH) (Cytochrome P450 2D6; human, microsomes, 20 min): Active; inhibition (INH) (Cytochrome P450 2C9; human, microsomes, 20 min): Active; inhibition (INH) (Cytochrome P450 1A2; human, microsomes, 20 min): Active
